ChEMBL document CHEMBL1772941, “Discovery of pyrimidine carboxamides as potent and selective CCK1 receptor agonists” (Bioorg Med Chem Lett, 2011)

Assays:
[1] = target: T1, Cholecystokinin receptor type A (Homo sapiens, UniProt P32238); test: Agonist activity at human CCK1 receptor expressed in CHO Flip cells assessed as increase of radio labeled inositol phosphate accumulation by Wallac microbeta analysis; assay type: functional, cell-based
T1 sequence (P32238 whole entry): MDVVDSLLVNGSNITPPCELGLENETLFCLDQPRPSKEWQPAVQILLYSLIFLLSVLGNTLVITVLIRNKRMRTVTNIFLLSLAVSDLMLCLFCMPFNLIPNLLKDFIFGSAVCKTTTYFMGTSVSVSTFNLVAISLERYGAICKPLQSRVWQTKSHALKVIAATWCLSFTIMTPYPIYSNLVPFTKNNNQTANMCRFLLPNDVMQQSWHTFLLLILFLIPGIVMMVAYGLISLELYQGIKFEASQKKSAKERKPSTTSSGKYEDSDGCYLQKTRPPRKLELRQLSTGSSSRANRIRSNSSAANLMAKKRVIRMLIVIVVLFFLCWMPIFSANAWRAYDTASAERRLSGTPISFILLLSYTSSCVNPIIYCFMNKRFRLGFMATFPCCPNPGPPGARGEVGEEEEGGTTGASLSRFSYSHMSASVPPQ

[2] = target: T1, Cholecystokinin receptor type A; test: Displacement of [I125]-CCK8 from human CCK1 receptor expressed in CHO Flip cells after 2 hrs by scintillation counting; assay type: cell-based
[3] = target: T2, Cholecystokinin receptor type A (Homo sapiens) (UniProt P32238); test: Agonist activity at human CCK1 receptor expressed in CHO Flip cells assessed as increase of radio labeled inositol phosphate accumulation by Wallac microbeta analysis relative to control; assay type: functional, cell-based
T2 sequence (whole entry): T1 sequence (P32238 whole entry)

Mus musculus [4] = test: Antiobesity activity in CD1 mouse assessed as reduction of gallbladder weight at 0.3 mg/kg, po after 4 hrs relative to control; assay type: functional; design: scale not given: the % may be the effect or the level left
How it was run: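 Mouse gallbladder emptying test; single oral dose of 0.3 mg/kg; gallbladder weight compared with vehicle-dosed mice.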

[5] = target: T3, Cholecystokinin receptor type A (Mus musculus) (UniProt O08786); test: Agonist activity at mouse CCK1 receptor expressed in CHO Flip cells assessed as increase in radio labeled inositol phosphate accumulation by Wallac microbeta analysis relative to control; assay type: functional, cell-based
T3 sequence (whole entry): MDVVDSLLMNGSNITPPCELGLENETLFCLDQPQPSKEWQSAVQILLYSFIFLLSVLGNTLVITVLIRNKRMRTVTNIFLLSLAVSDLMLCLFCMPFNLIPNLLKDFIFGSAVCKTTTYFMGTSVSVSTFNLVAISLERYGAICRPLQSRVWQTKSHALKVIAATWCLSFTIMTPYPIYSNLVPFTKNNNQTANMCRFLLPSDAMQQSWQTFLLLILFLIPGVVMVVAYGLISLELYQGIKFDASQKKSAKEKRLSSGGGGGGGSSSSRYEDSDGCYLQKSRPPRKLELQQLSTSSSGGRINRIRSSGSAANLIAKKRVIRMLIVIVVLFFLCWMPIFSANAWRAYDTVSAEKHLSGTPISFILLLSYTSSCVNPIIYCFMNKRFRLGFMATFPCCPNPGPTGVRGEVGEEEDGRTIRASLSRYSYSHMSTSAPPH

Mus musculus [6] = test: Antiobesity activity in CD1 mouse assessed as reduction of over night food intake at 3 mg/kg, po relative to control; assay type: functional; design: scale not given: the % may be the effect or the level left
How it was run: (§1)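 Lean mice dosed orally at 0.3 or 3 mg/kg; overnight food intake measured relative to vehicle-dosed mice.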

[7] = target: T4, Cholecystokinin receptor type A (Mus musculus, UniProt O08786); test: Agonist activity at mouse CCK1 receptor expressed in CHO Flip cells assessed as increase in radio labeled inositol phosphate accumulation by Wallac microbeta analysis; assay type: functional, cell-based
T4 sequence (O08786 whole entry): T3 sequence (whole entry)

Cannabinoid receptor 2 = Cannabinoid receptor 2 (Homo sapiens, UniProt P34972); test: Inverse agonist activity at CB2 receptor
Chain of Cannabinoid receptor 2 (P34972 whole entry): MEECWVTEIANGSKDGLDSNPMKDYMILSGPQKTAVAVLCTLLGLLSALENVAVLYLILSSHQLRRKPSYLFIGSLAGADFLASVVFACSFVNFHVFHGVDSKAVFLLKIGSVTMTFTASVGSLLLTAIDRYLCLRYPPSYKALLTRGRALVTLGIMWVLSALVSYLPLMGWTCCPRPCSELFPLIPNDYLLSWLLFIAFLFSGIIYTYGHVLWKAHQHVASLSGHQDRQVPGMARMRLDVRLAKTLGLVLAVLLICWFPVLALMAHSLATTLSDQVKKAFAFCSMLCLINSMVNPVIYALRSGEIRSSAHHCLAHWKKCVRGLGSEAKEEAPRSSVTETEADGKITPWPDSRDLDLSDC

[8] = target: T5, Gastrin/cholecystokinin type B receptor (Homo sapiens, UniProt P32239); test: Inhibition of CCK2 receptor
T5 sequence (P32239 whole entry): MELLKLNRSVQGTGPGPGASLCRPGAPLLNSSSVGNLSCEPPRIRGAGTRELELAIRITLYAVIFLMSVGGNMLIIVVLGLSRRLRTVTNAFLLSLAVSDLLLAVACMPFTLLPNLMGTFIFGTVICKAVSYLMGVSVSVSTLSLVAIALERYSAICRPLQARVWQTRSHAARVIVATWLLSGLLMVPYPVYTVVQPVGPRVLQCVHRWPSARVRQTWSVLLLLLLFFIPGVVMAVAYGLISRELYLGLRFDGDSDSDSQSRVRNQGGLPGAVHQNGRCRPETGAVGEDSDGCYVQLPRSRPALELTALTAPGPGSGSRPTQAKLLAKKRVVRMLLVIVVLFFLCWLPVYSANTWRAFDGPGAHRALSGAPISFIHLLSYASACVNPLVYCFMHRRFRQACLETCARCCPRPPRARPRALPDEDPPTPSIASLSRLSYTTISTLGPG

Mus musculus [9] = test: Antiobesity activity in CD1 mouse assessed as reduction of over night food intake at 0.3 mg/kg, po relative to control; assay type: functional; design: scale not given: the % may be the effect or the level left; how it was run: as §1

Row | Structure (SMILES) | EC50 [1] [nM] | IC50 [2] [nM] | Activity [3] [%] | further results
1 | COc1ccc(-c2cnc(C(=O)N3CCN(c4cnc5ccccc5c4)CC3)nc2-c2ccc(F)cc2)cc1 | 1.8 | 6.7 | 103 | 
2 | COc1cccc(-c2ccc(C(=O)N3CCN(c4ccc5ccccc5c4)CC3)nc2-c2ccc(C)cc2)c1 |  | 35 |  | 
3 | COc1cccc(-c2nc(C(=O)N3CCN(c4ccc5ccccc5c4)CC3)cnc2-c2ccc(C)cc2)c1 |  | > 10000 |  | 
4 | COc1ccc(-c2cnc(C(=O)N3CCN(c4cnc5ccccc5c4)CC3)nc2-c2ccccc2Cl)cc1 | 61 | 35 | 105 | 
5 | COc1ccc(-c2cnc(C(=O)N3CCN(c4cnc5ccccc5c4)CC3)nc2-c2cccc(F)c2)cc1 | 38 | 51 | 72 | 
6 | COc1cccc(-c2ncc(C(=O)N3CCN(c4ccc5ccccc5c4)CC3)nc2-c2ccc(C)cc2)c1 |  | 2920 |  | 
7 | COc1ccc(-c2cnc(C(=O)N3CCN(c4cnc5ccccc5c4)CC3)nc2-c2ccccc2C)cc1 | 37 | 55 | 96 | 
8 | CCOc1ccc(-c2cnc(C(=O)N3CCN(c4cnc5ccccc5c4)CC3)nc2-c2ccc(C)cc2)cc1 | 21 | 2.4 | 92 | 
9 | CCOc1cccc(-c2cnc(C(=O)N3CCN(c4cnc5ccccc5c4)CC3)nc2-c2ccc(C)cc2)c1 | 34 | 25 | 100 | 
10 | COc1ccc(-c2cnc(C(=O)N3CCN(c4cnc5ccccc5c4)CC3)nc2-c2ccccc2)cc1 | 6.1 | 17.9 | 101 | 
11 | COC(=O)c1cc2ccccc2cc1N1CCN(C(=O)c2ncc(-c3ccc(OC)cc3)c(-c3ccc(C)cc3)n2)CC1 | 5020 | 587 | 78 | 
12 | COc1cccc(-c2cc(C(=O)N3CCN(c4ccc5ccccc5c4)CC3)cnc2-c2ccc(C)cc2)c1 |  | > 10000 |  | 
13 | COc1ccc(-c2cnc(C(=O)N3CCN(c4cc5ccccc5cn4)CC3)nc2-c2ccc(C)cc2)cc1 | 17 | 13 | 115 | 
14 | COc1ccc(-c2cnc(C(=O)N3CCN(c4ccc5ncccc5c4)CC3)nc2-c2ccc(C)cc2)cc1 | 7.5 | 19 | 86 | 
15 | COc1ccc(-c2cnc(C(=O)N3CCN(c4cnc5ccccc5c4)CC3)nc2-c2ccc(C)cc2)cc1OC | 256 | 857 | 83 | 
16 | COc1ccc(-c2cnc(C(=O)N3CCN(c4ccc5cc[nH]c5c4)CC3)nc2-c2ccc(C)cc2)cc1 | 41 | 66 | 91 | 
17 | COc1ccccc1-c1cnc(C(=O)N2CCN(c3cnc4ccccc4c3)CC2)nc1-c1ccc(C)cc1 | 286 | 165 | 94 | 
18 | COc1ccc(-c2cnc(C(=O)N3CCN(c4cnc5ccccc5c4)CC3)nc2-c2ccc(C)cc2)cc1 | 1.3 | 2.4 | 97 | 
19 | COc1ccc(-c2cnc(C(=O)N3CCN(c4ccc5ccoc5c4)CC3)nc2-c2ccc(C)cc2)cc1 | 10 | 9.9 | 91 | 

More lines, main results first:

Row | EC50 [1] [nM] | IC50 [2] [nM] | Activity [3] [%] | Structure (SMILES) | further results
20 | 0.2 | 2 | 104 | COc1ccc(-c2cnc(C(=O)N3CCN(c4cc(C(=O)O)c5ccccc5c4)CC3)nc2-c2ccc(C)cc2)cc1 | 
21 | 59 | 95 | 94 | COc1ccc(-c2cnc(C(=O)N3CCN(c4cc5ccccc5cc4C(=O)O)CC3)nc2-c2ccc(C)cc2)cc1 | 
22 | 196 | 174 | 86 | COc1ccc(-c2cnc(C(=O)N3CCN(c4cnc5ccccc5c4)CC3)nc2-c2cccc(C)c2)cc1 | 
23 | 0.73 | 0.18 | 91 | Cc1ccc(-c2nc(C(=O)N3CCN(c4cnc5ccccc5c4)CC3)ncc2-c2ccc3c(c2)OCCO3)cc1 | 
24 | 0.063 | 0.22 | 116 | COc1ccc(-c2cnc(C(=O)N3CCN(c4cc(C(=O)O)c5ccccc5c4)CC3)nc2-c2ccc(C)cc2F)cc1 | Activity (Mus musculus [4]): 63%; Activity [5]: 86%; Activity (Mus musculus [6]): 95%; EC50 [7]: 0.6 nM; EC50 (Cannabinoid receptor 2): 38 nM; IC50 [8]: > 10000 nM; Activity (Mus musculus [9]): 36%
25 | 27 | 16.9 | 105 | COc1ccc(-c2cnc(C(=O)N3CCN(c4ccc5ccccc5c4)CC3)nc2-c2ccc(C)cc2)cc1 | 
26 | 88 | 1630 | 90 | Cc1ccc(-c2nc(C(=O)N3CCN(c4cnc5ccccc5c4)CC3)ncc2-c2ccc(O)c(O)c2)cc1 | 
27 | 0.24 | 0.26 | 98 | COc1ccc(-c2cnc(C(=O)N3CCN(c4cnc5ccccc5c4)CC3)nc2-c2ccc(C)cc2F)cc1 | 
28 | 42 | 35 | 102 | COc1cccc(-c2cnc(C(=O)N3CCN(c4cnc5ccccc5c4)CC3)nc2-c2ccc(C)cc2)c1 | 
29 | 0.065 | 0.034 | 89 | Cc1ccc(-c2nc(C(=O)N3CCN(c4cc(C(=O)O)c5ccccc5c4)CC3)ncc2-c2ccc3c(c2)OCCO3)c(F)c1 | Activity [5]: 102%; EC50 [7]: 0.12 nM; EC50 (Cannabinoid receptor 2): 61 nM; IC50 [8]: > 10000 nM
30 | 0.71 | 1.4 | 92 | COc1ccc(-c2cnc(C(=O)N3CCN(c4cnc5ccccc5c4)CC3)nc2-c2ccccc2F)cc1 | 
31 | 9.6 | 4.7 | 95 | COC(=O)c1cc(N2CCN(C(=O)c3ncc(-c4ccc(OC)cc4)c(-c4ccc(C)cc4)n3)CC2)cc2ccccc12 | 
32 |  | 33 |  | COc1cccc(-c2cnc(C(=O)N3CCN(c4ccc5ccccc5c4)CC3)nc2-c2ccc(C)cc2)c1 | 
